According to ChEMBL document CHEMBL1122918, “Optimization of the Schiff bases of N-hydroxy-N'-aminoguanidine as anticancer and antiviral agents” (J Med Chem, 1985):

How the values were obtained:
Rous sarcoma virus [1] = assay: Inhibition of cell transformation by Rous Sarcoma virus; format: functional; conditions: read-out: ID50 (the source's name)
In short: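 Chick embryo fibroblasts at 5 × 10⁵ cells/60-mm dish, given about 200 focus-forming units of Rous sarcoma virus with drug (final 10⁻³ to 10⁻⁶ M, up to 1% Me₂SO in stock) for 8-16 h at 37 °C. Agar overlay with drug for 4 days, then second overlay. Foci counted on days 7-10; % inhibition = (1 − T/C)×100, probit analysis.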

L1210 [2] = assay: Concentration required for 50% inhibition of cell growth (L1210 Leukemia); format: functional, cell-based; conditions: Mus musculus, read-out: pI50 (converted)
In short: (§1)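 L1210 cells in RPMI1640 with 10% fetal calf serum, seeded at (3–4) × 10⁴ cells/mL. Drug added to final 10⁻³ to 10⁻⁶ M, duplicates, with untreated and Me₂SO controls. Incubated at 37 °C in 5% CO₂, counted by Coulter counter.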

Mus musculus = assay: Compound evaluated for % T/C of median survival time at 100 mg/kg against P388 leukemia in mice
L1210 [3] = assay: Dose required for 50% inhibition of cell growth (L1210 Leukemia) calculated at 48 hours by using probit analysis.; format: functional, Mus musculus; conditions: for IC50: Mus musculus, L1210, 48 h, read-out: ID50 (the source's name); in short: as §1
Rous sarcoma virus [4] = assay: Compound was tested for percent inhibition against Rous sarcoma viral replication at 3e-6M; format: functional
In short: (§2)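 Chick embryo cells at 5 × 10⁵ cells/60-mm dish, medium replaced with fresh Hams F10 medium plus drug solution and Rous sarcoma virus; control of medium plus virus only. On days 3 and 6, medium plus drug renewed; medium harvested two days later. Virus titer in harvests measured by drug-free focus assay on chick embryo fibroblasts and compared with control.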

Rous sarcoma virus [5] = assay: Compound tested for its effect on Rous sarcoma viral replication and virus yield was determined at 3e-6M; format: functional; in short: as §2
[6] = Compound was evaluated for lethal dose in mice; format: toxicity, organism-based; conditions: mouse, in vivo
In short: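 Swiss-Webster male mice, six per dose; compound suspended in 2.5% acacia in normal saline and injected intraperitoneally by body weight; vehicle-injected controls. LD50 calculated by probit analysis.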

Rous sarcoma virus [7] = assay: Compound was tested for percent inhibition against Rous sarcoma viral replication at 5e-6M; format: functional; in short: as §2
Rous sarcoma virus [8] = assay: Compound tested for its effect on Rous sarcoma viral replication and virus yield was determined at 5e-6M; format: functional; in short: as §2
Rous sarcoma virus [9] = assay: Compound tested for its effect on Rous sarcoma viral replication and virus yield was determined at 1e-6 M; format: functional; in short: as §2
Rous sarcoma virus [10] = assay: Compound was tested for percent inhibition against Rous sarcoma viral replication at 1e-6 M; format: functional; in short: as §2
Rous sarcoma virus [11] = assay: Compound was tested for percent inhibition against Rous sarcoma viral replication at 2e-5 M; format: functional; in short: as §2
Rous sarcoma virus [12] = assay: Compound tested for its effect on Rous sarcoma viral replication and virus yield was determined at 2e-5 M; format: functional; in short: as §2
Rous sarcoma virus [13] = assay: Compound tested for its effect on Rous sarcoma viral replication and virus yield was determined at 7e-6M; format: functional; in short: as §2
Rous sarcoma virus [14] = assay: Compound was tested for percent inhibition against Rous sarcoma viral replication at 7e-6M; format: functional; in short: as §2

Compound | IC50 (Rous sarcoma virus [1]) [µM] | IC50 (L1210 [2]) [µM] | IC50 (L1210 [3]) [µM] | further results
Cc1ccc(S(=O)(=O)O)cc1.N/C(=N\O)N/N=C/c1cc(Br)cc(Br)c1O | 6.5 | 16.6 | 16.5 | T/C (Mus musculus): 140%
Cc1ccc(S(=O)(=O)O)cc1.N/C(=N\O)N/N=C/c1nccc2ccccc12 | 15.8 | 3.31 |  | Inhibition (Rous sarcoma virus [4]): 79%; Virus yield (Rous sarcoma virus [5]): 34000 ffu ml-1; ID50 (L1210 [3]): 3.3 µM
CS(=O)(=O)Oc1cccc(/C=N/N=C(\N)NO)c1 | 35.2 | 14.8 | 14.8 | 
Cc1ccc(S(=O)(=O)O)cc1.Cn1cccc1/C=N/N=C(\N)NO | 4.5 | 2.69 | 2.7 | LD50 [6]: 322 mg/kg; Inhibition (Rous sarcoma virus [7]): 44%; Virus yield (Rous sarcoma virus [8]): 90000 ffu ml-1
N/C(=N\O)N/N=C/c1ccc(OCc2ccccc2)cc1 | 8.1 | 25.1 | 25.3 | 
N/C(=N\O)N/N=C/c1ccc(Cl)c([N+](=O)[O-])c1 | 9.6 | 12.6 | 12.7 | 
N/C(=N\O)N/N=C/c1cccc([N+](=O)[O-])c1 | 35.7 | 7.59 | 7.6 | 
N/C(=N\O)N/N=C/c1cccnc1 | 81 | 22.9 | 23.1 | 
COc1ccc(OC)c(/C=N/N=C(\N)NO)c1.Cc1ccc(S(=O)(=O)O)cc1 | 2.7 | 7.08 | 7.1 | Virus yield (Rous sarcoma virus [9]): 31000 ffu ml-1; Inhibition (Rous sarcoma virus [10]): 80%
NC(=O)NO [HYDROXYUREA] |  | 21.4 | 21.6 | 
Cc1ccc(S(=O)(=O)O)cc1.N#Cc1ccc(/C=N/N/C(N)=N/O)cc1 | 97.2 | 9.33 | 9.4 | LD50 [6]: 156 mg/kg
Cc1ccc(S(=O)(=O)O)cc1.N/C(=N\O)N/N=C/c1ccc2ccccc2n1 | 43.8 | 6.76 | 6.8 | Inhibition (Rous sarcoma virus [11]): 84%; Virus yield (Rous sarcoma virus [12]): 25000 ffu ml-1
Cc1ccc(S(=O)(=O)O)cc1.N/C(=N\O)N/N=C/C1CC2C=CC1C2 (stereo not drawn) |  | 10.7 | 10.6 | Virus yield (Rous sarcoma virus [13]): 9300 ffu ml-1; Inhibition (Rous sarcoma virus [14]): 94%
N/C(=N\O)N/N=C/c1ccc(C(F)(F)F)cc1 | 11.8 | 9.12 | 9.2 | 
